Assay [1] is described as follows: Inhibition of Plasmodium falciparum IspC using 1-deoxy-D-xylulose 5-phosphate as substrate by photometric analysis. The method, boiled down: (§1)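 Photometric enzyme assay run per an earlier method. IC50 was fitted by nonlinear regression from eight or more data points. Generally two or three independent determinations were made.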
Assay [2] concerns the target T1, 1-deoxy-D-xylulose 5-phosphate reductoisomerase (Escherichia coli K-12, UniProt P45568).
T1 sequence (P45568 whole entry): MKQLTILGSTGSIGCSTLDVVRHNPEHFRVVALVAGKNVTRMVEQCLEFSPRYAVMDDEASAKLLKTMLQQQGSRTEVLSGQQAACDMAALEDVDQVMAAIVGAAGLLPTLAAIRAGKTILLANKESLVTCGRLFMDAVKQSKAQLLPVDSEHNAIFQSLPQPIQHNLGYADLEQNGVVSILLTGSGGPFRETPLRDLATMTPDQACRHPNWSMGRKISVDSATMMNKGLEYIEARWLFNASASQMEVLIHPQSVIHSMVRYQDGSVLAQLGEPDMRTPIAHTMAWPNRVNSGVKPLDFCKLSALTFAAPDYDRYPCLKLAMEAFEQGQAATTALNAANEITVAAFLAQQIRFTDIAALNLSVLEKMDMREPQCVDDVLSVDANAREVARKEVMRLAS
In words: Inhibition of Escherichia coli M15 recombinant IspC using 1-deoxy-D-xylulose 5-phosphate as substrate by photometric analysis. In short, it runs like this: as §1

Assay [3] has as its target T2, 1-deoxy-D-xylulose 5-phosphate reductoisomerase (Mycobacterium tuberculosis, UniProt P9WNS1).
T2 sequence (P9WNS1 whole entry): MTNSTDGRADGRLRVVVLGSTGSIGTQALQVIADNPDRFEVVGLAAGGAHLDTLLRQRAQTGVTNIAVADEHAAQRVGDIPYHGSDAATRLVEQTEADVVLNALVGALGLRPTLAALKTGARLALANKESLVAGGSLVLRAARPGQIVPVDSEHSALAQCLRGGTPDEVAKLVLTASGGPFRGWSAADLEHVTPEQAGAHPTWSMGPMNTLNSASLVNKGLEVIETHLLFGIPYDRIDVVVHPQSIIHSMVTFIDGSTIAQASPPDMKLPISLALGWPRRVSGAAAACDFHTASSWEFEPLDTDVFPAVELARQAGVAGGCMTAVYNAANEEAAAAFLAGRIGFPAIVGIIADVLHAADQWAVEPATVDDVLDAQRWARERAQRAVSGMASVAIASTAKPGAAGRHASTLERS
In words: Inhibition of Mycobacterium tuberculosis IspC using 1-deoxy-D-xylulose 5-phosphate as substrate by photometric analysis.

Assay [4] relates to Plasmodium falciparum. In words: Antimicrobial activity against chloroquine-sensitive Plasmodium falciparum 3D7 assessed as growth inhibition after 3 days by HRP2-based ELISA. It counts as functional, organism-based. The conditions noted are these: 3D7, 72 h. In short, it runs like this: (§2)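 Parasite growth followed by ELISA for P. falciparum histidine-rich protein 2; values are the mean of two duplicate determinations.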

The test system of assay [5] is Plasmodium falciparum. In words: Antimicrobial activity against chloroquine-resistant Plasmodium falciparum Dd2 assessed as growth inhibition after 3 days by HRP2-based ELISA. The format is functional. The conditions noted are these: Dd2, 72 h. The method, boiled down:
as §2

The subject of assay [6] is Plasmodium falciparum. In words: Antimicrobial activity against multidrug-resistant Plasmodium falciparum FCR3 assessed as growth inhibition after 3 days by HRP2-based ELISA. The conditions noted are these: FCR3, 72 h. The format is functional, organism-based. In short, it runs like this:
as §2
For orientation: ELISA stands for enzyme-linked immunosorbent assay.

Data on 13 compounds can be found in ChEMBL document CHEMBL3351943, “Binding modes of reverse fosmidomycin analogs toward the antimalarial target IspC” (J Med Chem, 2014).

The structures appear in SMILES notation.

The term IC50 denotes the point on the concentration scale where inhibition reaches its midpoint. As for `COc1ccc(C(OCC(=O)N(C)O)P(=O)(O)O)cc1` (stereo unspecified), the IC50 turned out to be 0.05 µM in assay [1]; 0.45 µM in assay [2]; 2.8 µM in assay [3]; 0.31 µM in the assay with Plasmodium falciparum [4]; 1.1 µM in the assay on Plasmodium falciparum [5]; 0.41 µM in the assay on Plasmodium falciparum [6].
As for `Cc1ccc(C(CCC(=O)NO)P(=O)(O)O)cc1` (stereo unspecified), the concentration for half-maximal inhibition (IC50) in assay [1] was 0.19 µM; in assay [2], 0.7 µM; in assay [3], 11 µM; in the assay on Plasmodium falciparum [4], 2.6 µM; in the assay with Plasmodium falciparum [5] it was 2.8 µM.
Take `CN(O)C(=O)CCC(NC(=O)c1ccccc1)P(=O)(O)O` (stereo unspecified): the IC50 in assay [1] is 9.1 µM; in assay [2] it was 11 µM; in assay [3], 238 µM; in the assay with Plasmodium falciparum [4], above 50 µM.
Regarding `COc1ccc(C(CCC(=O)NO)P(=O)(O)O)cc1` (stereo unspecified), the IC50 is 0.08 µM in assay [1]; 0.14 µM in assay [2]; 15 µM in assay [3]; 1.7 µM in the assay with Plasmodium falciparum [4]; 3.6 µM with Plasmodium falciparum [5].
Consider `CN(O)C(=O)CCCC(c1ccccc1)P(=O)(O)O` (stereo unspecified), for which the IC50 in assay [1] is 2.1 µM; in assay [2] it was 4.3 µM; in assay [3], 429 µM; in the assay on Plasmodium falciparum [4] it was above 50 µM.
For the compound `COc1ccc(C(CCC(=O)N(C)O)P(=O)(O)O)cc1OC` (stereo unspecified), the half-inhibitory concentration (IC50) in assay [1] worked out at 0.06 µM; in assay [2], 0.32 µM; in assay [3], 29 µM; in the assay on Plasmodium falciparum [4] it was 0.29 µM; in the assay on Plasmodium falciparum [5], 1.2 µM.
As to `Cc1ccc(C(CCC(=O)N(C)O)P(=O)(O)O)cc1` (stereo unspecified), the half-maximal inhibitory concentration (IC50) was found to be 0.01 µM in assay [1]; 0.29 µM in assay [2]; 0.21 µM in the assay with Plasmodium falciparum [4]; 0.25 µM in the assay on Plasmodium falciparum [5]; 0.38 µM in the assay with Plasmodium falciparum [6].
Take `COc1ccc(C(CCC(=O)N(C)O)P(=O)(O)O)cc1` (stereo unspecified): the IC50 stood at 0.02 µM in assay [1]; 0.07 µM in assay [2]; 2 µM in assay [3]; 0.1 µM with Plasmodium falciparum [4]; 0.3 µM in the assay with Plasmodium falciparum [5]; 0.57 µM in the assay on Plasmodium falciparum [6].
Consider `COc1ccc(C(CCC(=O)NO)P(=O)(O)O)cc1OC` (stereo unspecified), for which the IC50 in assay [1] is 0.13 µM; in assay [2], 1.5 µM; in assay [3], 163 µM; in the assay with Plasmodium falciparum [4], 6.8 µM; in the assay with Plasmodium falciparum [5] it was 8.1 µM.
As to `O=C(CCC(NC(=O)c1ccccc1)P(=O)(O)O)NO` (stereo unspecified), the half-maximal inhibitory concentration (IC50) in assay [1] is above 1000 µM; in assay [2], 741 µM; in assay [3] it was above 1000 µM; in the assay on Plasmodium falciparum [4], above 50 µM.
Consider `O=P(O)(O)CCC(c1cccc2ccccc12)P(=O)(O)O` (stereo unspecified), for which the half-maximal inhibitory concentration (IC50) in assay [1] was above 300 µM; in assay [2], above 500 µM; in assay [3], above 500 µM; in the assay on Plasmodium falciparum [4], above 50 µM.
As for `O=C(CCC(c1ccccc1)P(=O)(O)O)Nc1ccccc1O` (stereo unspecified), the concentration for half-maximal inhibition (IC50) in assay [1] was above 300 µM; in assay [2], above 500 µM; in assay [3], above 500 µM; in the assay on Plasmodium falciparum [4] it was above 50 µM.
In the case of `COc1ccc(C(OCC(=O)NO)P(=O)(O)O)cc1` (stereo unspecified), the IC50 in assay [1] is 2.2 µM; in assay [2], 17 µM; in assay [3], 352 µM; in the assay on Plasmodium falciparum [4], above 50 µM.
